Data published in ChEMBL document CHEMBL1139890, “Cucurbitane glycosides from the fruits of Siraitia gros venorii and their inhibitory effects on Epstein-Barr virus activation” (2007).

Experiments:
Human gammaherpesvirus 4 [1] = experiment: Inhibitory effect on TPA-induced Epstein-Barr virus early antigen activation in Raji cells at 10 mol ratio/32 pmol TPA relative to TPA; type: functional; set-up: scale not given: the % may be the effect or the level left
In short: (§1)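 Raji cells induced with TPA at 32 pmol (20 ng), taken as 100%. Compounds given as molar ratio to TPA. EBV-EA induction is scored against this TPA-only positive control. Raji cell viability is reported as a percentage. IC50 is the molar ratio to TPA giving 50% inhibition of the positive control.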

Human gammaherpesvirus 4 [2] = experiment: Inhibitory effect on TPA-induced Epstein-Barr virus early antigen activation in Raji cells at 100 mol ratio/32 pmol TPA relative to TPA; type: functional; set-up: scale not given: the % may be the effect or the level left; in short: as §1
Raji = experiment: Cell viability of Raji cells at 1000 mol ratio/32 pmol TPA; type: functional, Homo sapiens; in short: as §1
Human gammaherpesvirus 4 [3] = experiment: Inhibitory effect on TPA-induced Epstein-Barr virus early antigen activation in Raji cells at 500 mol ratio/32 pmol TPA relative to TPA; type: functional; set-up: scale not given: the % may be the effect or the level left; in short: as §1
[4] = Inhibitory ratio on NOR1-induced NO activation in human Chang liver cells assessed as nitric oxide scavenging activity relative to NOR1; type: functional
In short: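 Chang liver cells (normal human hepatic cells) were used with NOR 1, an NO donor, as the NO source. Compounds were tested at 350 nmol. Scavenging of NO generated by NOR 1 is given as an inhibitory ratio. The ratio for NOR 1 alone (positive control, 350 nm) is set at 1.0.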

Human gammaherpesvirus 4 [5] = experiment: Inhibitory effect on TPA-induced Epstein-Barr virus early antigen activation in Raji cells at 1000 mol ratio/32 pmol TPA relative to TPA; type: functional; set-up: scale not given: the % may be the effect or the level left; in short: as §1

SMILES | Activity (Human gammaherpesvirus 4 [1]) [%] | Activity (Human gammaherpesvirus 4 [2]) [%] | Activity (Raji) [%] | Activity (Human gammaherpesvirus 4 [3]) [%] | Ratio [4] | Activity (Human gammaherpesvirus 4 [5]) [%]
C[C@H](CC[C@@H](O[C@@H]1O[C@H](CO[C@@H]2O[C@H](CO)[C@@H](O)[C@H](O)[C@H]2O)[C@@H](O)[C@H](O)[C@H]1O)C(C)(C)O)[C@H]1CC[C@@]2(C)[C@@H]3CC=C4[C@@H](CC[C@H](O[C@@H]5O[C@H](CO)[C@@H](O)[C@H](O)[C@H]5O)C4(C)C)[C@]3(C)CC[C@]12C | 100 | 81.9 | 70 | 25.7 | 1.5 | 10.6
C[C@H](CC[C@@H](O[C@@H]1O[C@H](CO)[C@@H](O)[C@H](O)[C@H]1O)C(C)(C)O)[C@H]1CC[C@@]2(C)[C@@H]3C(=O)C=C4[C@@H](CC[C@H](O[C@@H]5O[C@H](CO)[C@@H](O)[C@H](O)[C@H]5O)C4(C)C)[C@]3(C)[C@H](O)C[C@]12C | 100 | 80.8 | 70 | 24.4 | 1.5 | 7.7
CC1(C)N([O])C(c2ccc(C(=O)O)cc2)=[N+]([O-])C1(C)C | – | – | – | – | 8 | –
C[C@H](CC[C@@H](O[C@@H]1O[C@H](CO[C@@H]2O[C@H](CO)[C@@H](O)[C@H](O)[C@H]2O)[C@@H](O)[C@H](O)[C@H]1O)C(C)(C)O)[C@H]1CC[C@@]2(C)[C@@H]3CC=C4[C@@H](CC[C@H](O)C4(C)C)[C@]3(C)C(=O)C[C@]12C | 100 | 80.6 | 70 | 25 | 1.4 | 8.5
C[C@H](CC[C@@H](O[C@@H]1O[C@H](CO[C@@H]2O[C@H](CO)[C@@H](O)[C@H](O)[C@H]2O)[C@@H](O)[C@H](O)[C@H]1O)C(C)(C)O)[C@H]1CC[C@@]2(C)[C@@H]3CC=C4[C@@H](CC[C@H](O[C@@H]5O[C@H](CO[C@@H]6O[C@H](CO)[C@@H](O)[C@H](O)[C@H]6O)[C@@H](O)[C@H](O)[C@H]5O)C4(C)C)[C@]3(C)C(=O)C[C@]12C [11-OXOMOGROSIDE IV A] | 100 | 82.5 | 70 | 27.3 | 1.4 | 10.3
CC1=C(/C=C/C(C)=C/C=C/C(C)=C/C=C/C=C(C)/C=C/C=C(C)/C=C/C2=C(C)CCCC2(C)C)C(C)(C)CCC1 [BETA CAROTENE] | 100 | – | 70 | – | – | 8.6
CC1(C)[C@@H](O[C@H]2O[C@H](C(=O)O)[C@@H](O)[C@H](O)[C@H]2O[C@@H]2O[C@H](C(=O)O)[C@@H](O)[C@H](O)[C@H]2O)CC[C@]2(C)[C@H]3C(=O)C=C4[C@@H]5C[C@@](C)(C(=O)O)CC[C@]5(C)CC[C@@]4(C)[C@]3(C)CC[C@@H]12 [GLYCYRRHIZIN] | – | – | – | – | 2.2 | –
C[C@H](CC[C@@H](O)C(C)(C)O[C@@H]1O[C@H](CO)[C@@H](O)[C@H](O)[C@H]1O)[C@H]1CC[C@@]2(C)[C@@H]3CC=C4[C@@H](CC[C@H](O[C@@H]5O[C@H](CO)[C@@H](O)[C@H](O)[C@H]5O)C4(C)C)[C@]3(C)[C@H](O)C[C@]12C [MOGROSIDE II B] | 100 | 76 | 70 | 26 | 1.5 | 7.2
C[C@H](CC[C@@H](O[C@@H]1O[C@H](CO)[C@@H](O)[C@H](O)[C@H]1O)C(C)(C)O)[C@H]1CC[C@@]2(C)[C@@H]3CC=C4[C@@H](CC[C@H](O[C@@H]5O[C@H](CO[C@@H]6O[C@H](CO)[C@@H](O)[C@H](O)[C@H]6O)[C@@H](O)[C@H](O)[C@H]5O)C4(C)C)[C@]3(C)[C@H](O)C[C@]12C [MOGROSIDE III A2] | 100 | 75.3 | 70 | 24 | 1.5 | 5.1
